# In ChEMBL document CHEMBL1134055, “The synthesis of amino-acid functionalized beta-carbolines as topoisomerase II inhibitors” (2001):
# System: not listed separately
# Assay: Inhibition of topo II-mediated DNA relaxation measured by topo II-mediated DNA relaxation assay; ++ indicates drug interaction with topo II
# Type: functional
# How it was run: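 Relaxation of supercoiled plasmid pUC18 DNA (E. coli) by topo II (2.0 units per reaction) in Tris-Cl pH 8.0 buffer with KCl, MgCl2, ATP, DTT and BSA; 1 µL of 1 mM drug in 10% DMSO per 10 µL reaction, enzyme added last; 37 °C for 30-45 min. Stopped with sarkosyl buffer, chloroform/isoamyl alcohol extraction, 1% agarose gel, ethidium stain. Densitometric qualitative scoring; gels in triplicate.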
row,Compound,DNA relaxation
1,COC(=O)[C@@H](CCCCN)NC(=O)[C@@H]1Cc2c([nH]c3ccccc23)[C@@H](c2cc(OC)c(O)c(OC)c2)N1,drug interaction with topo II
2,COC(=O)[C@@H](CC(C)C)NC(=O)[C@@H]1Cc2c([nH]c3ccccc23)[C@@H](c2cc(OC)c(O)c(OC)c2)N1,drug interaction with topo II
3,COC(=O)[C@@H](C)NC(=O)[C@@H]1Cc2c([nH]c3ccccc23)[C@@H](c2cc(OC)c(O)c(OC)c2)N1,drug interaction with topo II

# System: PC-3
# Assay: In vitro cell growth inhibition of PC3 cell line determined using non-radioactive cell proliferation assay at a dose of 10 uM
# Type: functional, Homo sapiens
# How it was run: (§1)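 Tetrazolium-type colorimetric proliferation assay (CellTiter 96 AQueous, non-radioactive); cells treated at 10, 50 and 100 µM; read as percent cell survival. All points in quadruplicate. Vehicle control DMSO (0.20%); m-AMSA (20, 40 µM) as reference control.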
row,Compound,Cell survival [%]
1,COC(=O)[C@@H](Cc1ccc(O)cc1)NC(=O)[C@@H]1Cc2c([nH]c3ccccc23)[C@@H](c2cc(OC)c(O)c(OC)c2)N1,88.5
2,COc1cc([C@@H]2c3[nH]c4ccccc4c3C[C@H]3C(=O)NCC(=O)N23)cc(OC)c1O,>100
3,COc1cc([C@@H]2c3[nH]c4ccccc4c3C[C@H]3C(=O)N[C@H](C)C(=O)N23)cc(OC)c1O,82.6
4,COC(=O)[C@@H](CCCCN)NC(=O)[C@@H]1Cc2c([nH]c3ccccc23)[C@@H](c2cc(OC)c(O)c(OC)c2)N1,>100
5,COC(=O)[C@@H](CC(C)C)NC(=O)[C@@H]1Cc2c([nH]c3ccccc23)[C@@H](c2cc(OC)c(O)c(OC)c2)N1,>100
6,COC(=O)[C@@H](C)NC(=O)[C@@H]1Cc2c([nH]c3ccccc23)[C@@H](c2cc(OC)c(O)c(OC)c2)N1,96.9

# System: NCI-H520
# Assay: In vitro cell growth inhibition of H520 cell line determined using Non-Radioactive Cell Proliferation Assay at a dose of 100 uM
# Type: functional, Homo sapiens
# How it was run: as §1
row,Compound,Cell survival [%]
1,COC(=O)[C@@H](Cc1ccc(O)cc1)NC(=O)[C@@H]1Cc2c([nH]c3ccccc23)[C@@H](c2cc(OC)c(O)c(OC)c2)N1,83.2
2,COc1cc([C@@H]2c3[nH]c4ccccc4c3C[C@H]3C(=O)NCC(=O)N23)cc(OC)c1O,51.9
3,COc1cc([C@@H]2c3[nH]c4ccccc4c3C[C@H]3C(=O)N[C@H](C)C(=O)N23)cc(OC)c1O,91.5
4,COC(=O)[C@@H](CCCCN)NC(=O)[C@@H]1Cc2c([nH]c3ccccc23)[C@@H](c2cc(OC)c(O)c(OC)c2)N1,87.7
5,COC(=O)[C@@H](CC(C)C)NC(=O)[C@@H]1Cc2c([nH]c3ccccc23)[C@@H](c2cc(OC)c(O)c(OC)c2)N1,80.6
6,COC(=O)[C@@H](C)NC(=O)[C@@H]1Cc2c([nH]c3ccccc23)[C@@H](c2cc(OC)c(O)c(OC)c2)N1,>100

# System: PC-3
# Assay: In vitro cell growth inhibition of PC3 cell line determined using non-radioactive cell proliferation assay at a dose of 100 uM
# Type: functional, Homo sapiens
# How it was run: as §1
row,Compound,Cell survival [%]
1,COC(=O)[C@@H](Cc1ccc(O)cc1)NC(=O)[C@@H]1Cc2c([nH]c3ccccc23)[C@@H](c2cc(OC)c(O)c(OC)c2)N1,89.8
2,COc1cc([C@@H]2c3[nH]c4ccccc4c3C[C@H]3C(=O)NCC(=O)N23)cc(OC)c1O,86.6
3,COc1cc([C@@H]2c3[nH]c4ccccc4c3C[C@H]3C(=O)N[C@H](C)C(=O)N23)cc(OC)c1O,95.3
4,COC(=O)[C@@H](CCCCN)NC(=O)[C@@H]1Cc2c([nH]c3ccccc23)[C@@H](c2cc(OC)c(O)c(OC)c2)N1,>100
5,COC(=O)[C@@H](CC(C)C)NC(=O)[C@@H]1Cc2c([nH]c3ccccc23)[C@@H](c2cc(OC)c(O)c(OC)c2)N1,99.4
6,COC(=O)[C@@H](C)NC(=O)[C@@H]1Cc2c([nH]c3ccccc23)[C@@H](c2cc(OC)c(O)c(OC)c2)N1,>100

# System: PC-3
# Assay: In vitro cell growth inhibition of PC3 cell line determined using Non-Radioactive Cell Proliferation Assay at a dose of 50 uM
# Type: functional, Homo sapiens
# How it was run: as §1
row,Compound,Cell survival [%]
1,COC(=O)[C@@H](Cc1ccc(O)cc1)NC(=O)[C@@H]1Cc2c([nH]c3ccccc23)[C@@H](c2cc(OC)c(O)c(OC)c2)N1,>100
2,COc1cc([C@@H]2c3[nH]c4ccccc4c3C[C@H]3C(=O)NCC(=O)N23)cc(OC)c1O,>100
3,COc1cc([C@@H]2c3[nH]c4ccccc4c3C[C@H]3C(=O)N[C@H](C)C(=O)N23)cc(OC)c1O,99.5
4,COC(=O)[C@@H](CCCCN)NC(=O)[C@@H]1Cc2c([nH]c3ccccc23)[C@@H](c2cc(OC)c(O)c(OC)c2)N1,>100
5,COC(=O)[C@@H](CC(C)C)NC(=O)[C@@H]1Cc2c([nH]c3ccccc23)[C@@H](c2cc(OC)c(O)c(OC)c2)N1,>100
6,COC(=O)[C@@H](C)NC(=O)[C@@H]1Cc2c([nH]c3ccccc23)[C@@H](c2cc(OC)c(O)c(OC)c2)N1,>100

# System: NCI-H520
# Assay: In vitro cell growth inhibition of H520 cell line determined using non-radioactive cell proliferation assay at a dose of 10 uM
# Type: functional, Homo sapiens
# How it was run: as §1
row,Compound,Cell survival [%]
1,COC(=O)[C@@H](Cc1ccc(O)cc1)NC(=O)[C@@H]1Cc2c([nH]c3ccccc23)[C@@H](c2cc(OC)c(O)c(OC)c2)N1,>100
2,COc1cc([C@@H]2c3[nH]c4ccccc4c3C[C@H]3C(=O)NCC(=O)N23)cc(OC)c1O,91.6
3,COc1cc([C@@H]2c3[nH]c4ccccc4c3C[C@H]3C(=O)N[C@H](C)C(=O)N23)cc(OC)c1O,93.8
4,COC(=O)[C@@H](CCCCN)NC(=O)[C@@H]1Cc2c([nH]c3ccccc23)[C@@H](c2cc(OC)c(O)c(OC)c2)N1,78.3
5,COC(=O)[C@@H](CC(C)C)NC(=O)[C@@H]1Cc2c([nH]c3ccccc23)[C@@H](c2cc(OC)c(O)c(OC)c2)N1,85.2
6,COC(=O)[C@@H](C)NC(=O)[C@@H]1Cc2c([nH]c3ccccc23)[C@@H](c2cc(OC)c(O)c(OC)c2)N1,>100

# System: NCI-H520
# Assay: In vitro cell growth inhibition of H520 cell line determined using non-radioactive cell proliferation assay at a dose of 50 uM
# Type: functional, Homo sapiens
# How it was run: as §1
row,Compound,Cell survival [%]
1,COC(=O)[C@@H](Cc1ccc(O)cc1)NC(=O)[C@@H]1Cc2c([nH]c3ccccc23)[C@@H](c2cc(OC)c(O)c(OC)c2)N1,79
2,COc1cc([C@@H]2c3[nH]c4ccccc4c3C[C@H]3C(=O)NCC(=O)N23)cc(OC)c1O,69.2
3,COc1cc([C@@H]2c3[nH]c4ccccc4c3C[C@H]3C(=O)N[C@H](C)C(=O)N23)cc(OC)c1O,99.7
4,COC(=O)[C@@H](CCCCN)NC(=O)[C@@H]1Cc2c([nH]c3ccccc23)[C@@H](c2cc(OC)c(O)c(OC)c2)N1,76.9
5,COC(=O)[C@@H](CC(C)C)NC(=O)[C@@H]1Cc2c([nH]c3ccccc23)[C@@H](c2cc(OC)c(O)c(OC)c2)N1,84.3
6,COC(=O)[C@@H](C)NC(=O)[C@@H]1Cc2c([nH]c3ccccc23)[C@@H](c2cc(OC)c(O)c(OC)c2)N1,>100
